Assay outcomes deposited in PubChem by several laboratories.
Only some compounds are listed: those with a hit (about 1.7% of all), similar ones and a draw of the others.
CSN inh: inhibitors of human CSN-mediated cullin deneddylation. AID 651999. Purified CSN, SCF-Nedd8-OG deneddylation, fluorescence polarization. 360,000 compounds, 0.38% hits. inhibition, % at 12.5 µM. Q92905;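 active = pattern-corrected inhibition above about 35%, with an unprinted fluorescence ratio check between 0.5 and 1.5, limit read from the data, passing the limit was not always enough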;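 note: 0% = enzyme with substrate and 100% = substrate without enzyme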
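assay system = purified human Csn5 enzyme expressed in HEK293T cells | amount = 0.24 nM enzyme | buffer or medium = Tris/NaCl/DTT buffer, pH 7.5 | reagent = 10 nM SCFSkp2-Nedd8OG | compound = one concentration, 12.5 µM, 0.25% DMSO | times = 90 min reaction at room temperature | signal = FP | read-out basis = % inhibition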
TPT1 inhibitor: blocks Candida albicans tRNA 2'-phosphotransferase; recombinant caTPT1, FP RNA substrate dephosphorylation; inhibition, % at 5 µM; 300,000 compounds, 0.81% hits;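 active = inhibition above the mean of all tested compounds plus 3 SD, set per screening campaign, cut at about 24% in these data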;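 note: plate controls were DMSO alone for no effect and ferristatin control at 100 nM for full effect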
IDE cell inh: inhibits human insulin-degrading enzyme in HEK cells; P14735; AID 434962; FAbetaB cleavage, fluorescence polarization; inhibition, % at 5.59 µM; 320,000 compounds, 0.41% hits;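 active = percent inhibition above the average of all tested compounds plus 3 SD, set per screening campaign, cut at about 16% in these data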;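 note: IDE supplied by intact live HEK cells; FP after avidin binding of uncleaved biotin substrate so inhibition keeps polarization high; 0% = DMSO wells and 100% = 60 µM reference IDE inhibitor Ii1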
HNF4A DNA FP: change in binding of human HNF4 alpha to DNA; HNF4a-FITC DNA binding, fluorescence polarization, 1 h; activity change, % at 10 µM; 360,000 compounds, 0.3% hits; in the data active = activity change above about 30%, passing the limit was not always enough
Target sequence (P41235 whole entry, looked up): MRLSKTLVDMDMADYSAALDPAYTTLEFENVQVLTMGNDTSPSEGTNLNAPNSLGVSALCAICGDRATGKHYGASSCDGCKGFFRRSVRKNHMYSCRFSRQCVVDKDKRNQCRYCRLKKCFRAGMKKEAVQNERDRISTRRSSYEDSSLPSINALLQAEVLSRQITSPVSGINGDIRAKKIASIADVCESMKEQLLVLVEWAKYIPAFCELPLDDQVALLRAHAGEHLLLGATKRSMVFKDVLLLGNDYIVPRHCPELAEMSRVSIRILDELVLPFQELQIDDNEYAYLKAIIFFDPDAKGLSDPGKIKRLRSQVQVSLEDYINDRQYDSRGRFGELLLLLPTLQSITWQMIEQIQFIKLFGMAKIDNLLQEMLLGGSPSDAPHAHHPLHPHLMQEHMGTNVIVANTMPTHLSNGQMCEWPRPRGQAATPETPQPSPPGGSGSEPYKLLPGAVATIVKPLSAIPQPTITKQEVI
Rpn11 inh: blocks the human proteasome subunit Rpn11. O00487. human 26S proteasome, Ub4-pepOG fluorescence polarization; 20S core pre-blocked with epoxomicin. inhibition, % at 20 µM. 360,000 compounds, 0.59% hits;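 active = inhibition at 20 µM, scaled to each plate's controls, above about 33%, limit read from the data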
IDE act: IDE (human) activation, cell-based; 340,000 compounds, 0.073% hits; AID 493087; P14735; HEK cells, FAbeta-B cleavage, fluorescence polarization; 0% vehicle, 100% cell-free pure enzyme wells; activation, % at 5.96 µM;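 active = activation above the mean of all tested compounds plus 3 SD, set per screening campaign, cut at about 17% in these data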
TPT1 inh confirm: TPT1 (C. albicans) inhibition, confirmation | shares compounds with TPT1 inhibitor | 2,400 compounds, 74% hits | recombinant caTPT1, fluorescence polarization, RNase T1 coupled | inhibition, % at 5 µM;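 active = inhibition above the primary screen limit, the mean inhibition of all tested compounds plus 3 SD, cut at about 25% in these data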
RNase T1 counter: counter-screen for TPT1 inhibitors: inhibitors of Aspergillus oryzae RNase T1; shares compounds with TPT1 inhibitor; RNase T1 cleavage, fluorescence polarization, 1536-well; inhibition, % at 5 µM; 2,400 compounds, 83% hits; AID 2153;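 active = inhibition above the solvent-only control well mean plus 3 SD, limit set per screening run, cut at about 23% in these data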;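 note: plate controls were DMSO wells with enzyme for no effect and wells without RNase T1 for full effect; inhibitors block cleavage so intact labeled substrate keeps polarization high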
* hit, by the source's call; nt = no result shown.

SMILES | CSN inh | TPT1 inhibitor | IDE cell inh | HNF4A DNA FP | Rpn11 inh | IDE act | TPT1 inh confirm | RNase T1 counter
O=C(NN=Cc1ccc(O)cc1)c1ccccc1NS(=O)(=O)c1cccs1 | -4 | nt | 3 | 3 | 3 | 2 | nt | nt
COc1ccc(-c2cc3c(c4c2ccn4C)C2CCC3C2)cc1OC (stereo not given) | -3 | nt | nt | 1 | 6 | nt | nt | nt
CC(=O)NC/C(C)=N\Nc1ccc([N+](=O)[O-])cc1 | 13 | 32* | 4 | 10 | 36 | -3 | 43* | 55*
FC(F)(F)c1cc(CCN2C(=S)NC[C@@H]2CC2CCCCC2)cc(C(F)(F)F)c1 | 2 | 0 | -5 | 1 | 15 | 3 | nt | nt
O=C(N/N=C/c1ccc(F)cc1)c1cc(-c2ccc3c(c2)OCO3)n[nH]1 | 5 | -2 | -6 | 3 | 25 | 0 | nt | nt
CN1/C(=C\C=N\O)C(C)(C)c2ccccc21 | -1 | 2 | -3 | 1 | 6 | 5 | nt | nt
Cc1ccc(C)c(N2CCN(C(C(=O)NC3CCCC3)C(C)C)CC2)c1 (stereo not given) | 2 | nt | nt | 4 | nt | nt | nt | nt
N#Cc1ccc(Cl)cc1NC(=O)CN1C(=O)C(=O)N(CCC2=CCCCC2)C1=O | 0 | nt | nt | -4 | 1 | nt | nt | nt
CCN(CC)c1ccc(C=C2C(=O)OC3(CCCCC3)OC2=O)cc1 | 26 | 101* | -1 | 10 | nt | -5 | 166* | 156*
CC(=O)Nc1cccc(NC(=O)Nc2ccc(F)cc2F)c1 | 2 | 55* | 1 | 3 | 2 | 4 | 2 | 3
COc1ccc2nc(/C(C#N)=C\c3ccc(Oc4ccc([N+](=O)[O-])cn4)cc3)[nH]c2c1 | 2 | 10 | 5 | 2 | 15 | -5 | nt | nt
COC(=O)c1ccc(C2SCC(=O)N2Cc2ccccc2)cc1 (stereo not given) | 1 | 4 | 3 | 4 | -9 | 0 | nt | nt
Nc1c(C(=O)NC2CC2)sc2nc3c(c(-c4ccco4)c12)CC/C3=C/c1ccco1 | 52 | 36* | 10 | -42 | -26 | -8 | 3 | 1
FC(F)(F)c1cc(Cc2nc3ccccc3n2C(CCc2ccccc2)c2nc3ccccc3[nH]2)cc(C(F)(F)F)c1 (stereo not given) | 9 | nt | nt | 14 | nt | nt | nt | nt
CCn1c(CCNC(=O)c2ccc(Cl)c(Cl)c2)nnc1SCCOc1ccc(OC)cc1 | 0 | 25* | 6 | -3 | -5 | -3 | 4 | 7
COc1cc(OC)c(CN2CCc3c([nH]c4ccccc34)C2)cc1Br | 43* | 48* | 6 | 52* | nt | 0 | 6 | 7
CC(C)(C)NC(=S)N/N=C\c1ccc(-c2ccc([N+](=O)[O-])cc2)o1 | 0 | 92* | 2 | 64* | nt | nt | 98* | 103*
C[C@@H]1ON(C)[C@H]2C[C@H]3c4cc(-c5cccc(F)c5)ccc4CCN3C(=O)[C@@H]12 | -3 | nt | nt | 2 | 4 | -2 | nt | nt
COc1ccc(CCNC(=O)c2ccc3c(c2)NC(=O)C(CSCc2cc(C)ccc2C)N3)cc1OC (stereo not given) | nt | 129* | 6 | nt | nt | nt | 124* | 122*
CCCCN1C(=O)C(CC(=O)NC2CC2)CC(C(=O)N(CC)CC)=C1C (stereo not given) | 2 | nt | nt | -1 | 3 | nt | nt | nt
CCOC(=O)Oc1c(OC)cc(C(=O)O[C@@H]2C[C@@H]3CN4CCc5c([nH]c6cc(OC)ccc56)[C@H]4C[C@@H]3[C@H](C(=O)OC)[C@H]2OC)cc1OC | 0 | 45* | 0 | 32 | 40 | 4 | 42* | 53*
Nc1ncnc2c1ncn2[C@@H]1O[C@H](C(=O)N[C@H](CO)Cc2ccc(O)cc2)[C@@H](O)[C@H]1O | -1 | nt | nt | 5 | -8 | nt | nt | nt
CC(C)N1CCc2c(sc(NC(=O)c3ccc(S(=O)(=O)N4CCOCC4)cc3)c2C#N)C1 | 26 | 127* | 0 | 98 | nt | -5 | 156* | 147*
O=C1c2ccccc2S(=O)(=O)c2cc(N3CCC4(CC3)OCCO4)ccc21 | nt | 30* | 13 | nt | nt | nt | 45* | 56*
COC(=O)[C@@]1(Sc2ccc(C)cc2)CC(=O)N(C(=O)/C=C/c2ccccc2)[C@@H]1c1ccccc1 | 1 | nt | nt | -2 | nt | nt | nt | nt
COc1cccc(C(C)(O)c2nc(-c3ccc(S(C)(=O)=O)cc3)cs2)c1 (stereo not given) | -2 | nt | nt | 3 | -8 | nt | nt | nt
